Data reported in ChEMBL document CHEMBL2010692, “Inhibitory effect of novel S,N-bisphosphonates on some carcinoma cell lines, osteoarthritis, and chronic inflammation” (Eur J Med Chem, 2012).

How the values were obtained:
Rattus norvegicus [1] = experiment: Antiarthritic activity in complete Freund's adjuvant-induced rat arthritis model assessed as reduction of paw volume in non-injected paw at 100 mg/kg, sc qd for 28 days; format: functional; conditions: 672 h, route subcutaneous
Procedure, shortened: (§1)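 Rat adjuvant-induced polyarthritis. Compounds were dissolved or suspended in sterile saline, sonicated as needed, brought to pH 7.0 with NaOH, and kept as frozen aliquots, fresh each dosing day. Dosing was sc once daily for 28 days, by body weight. The arthritic control group got vehicle sc. Injected and noninjected hindpaw volumes were measured on day 28 by mercury displacement plethysmography and expressed as % inhibition.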

Rattus norvegicus [2] = experiment: Antiarthritic activity in complete Freund's adjuvant-induced rat arthritis model assessed as reduction of paw volume in injected paw at 100 mg/kg, sc qd for 28 days; format: functional; conditions: 672 h, route subcutaneous; procedure, shortened: as §1
Mus musculus [3] = experiment: Antiinflammatory activity in methylated bovine serum albumin sensitized delayed-type hypersensitivity granuloma mouse model assessed as reduction of granuloma wet weight at 100 mg/kg, sc qd for 9 days; format: functional; conditions: 216 h, route subcutaneous
Procedure, shortened: (§2)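 Groups of 10 female mice (25 g) were sensitized sc over the inguinal lymph node with mBSA emulsion in saline, Freund's incomplete adjuvant and dextran. Three weeks later, two 6-mm hydroxyapatite discs soaked in mBSA (30 mg/mL saline) were implanted sc in the dorsum. Compounds at pH 7.4 were given sc into the scruff at 0.1 mL/10 g, daily from implantation to day 9. Granuloma wet and dry weights were recorded as % inhibition.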

Rattus norvegicus [4] = experiment: Antiarthritic activity in complete Freund's adjuvant-induced rat arthritis model assessed as reduction of paw volume in non-injected paw at 50 mg/kg, sc qd for 28 days; format: functional; conditions: 672 h, route subcutaneous; procedure, shortened: as §1
Rattus norvegicus [5] = experiment: Antiarthritic activity in complete Freund's adjuvant-induced rat arthritis model assessed as reduction of paw volume in injected paw at 50 mg/kg, sc qd for 28 days; format: functional; conditions: 672 h, route subcutaneous; procedure, shortened: as §1
Mus musculus [6] = experiment: Antiinflammatory activity in methylated bovine serum albumin sensitized delayed-type hypersensitivity granuloma mouse model assessed as reduction of granuloma dry weight at 100 mg/kg, sc qd for 9 days; format: functional; conditions: 216 h, route subcutaneous; procedure, shortened: as §2
Mus musculus [7] = experiment: Antiinflammatory activity in methylated bovine serum albumin sensitized delayed-type hypersensitivity granuloma mouse model assessed as reduction of granuloma dry weight at 50 mg/kg, sc qd for 9 days; format: functional; conditions: 216 h, route subcutaneous; procedure, shortened: as §2
Mus musculus [8] = experiment: Antiinflammatory activity in methylated bovine serum albumin sensitized delayed-type hypersensitivity granuloma mouse model assessed as reduction of granuloma wet weight at 50 mg/kg, sc qd for 9 days; format: functional; conditions: 216 h, route subcutaneous; procedure, shortened: as §2
Rattus norvegicus [9] = experiment: Antiarthritic activity in complete Freund's adjuvant-induced rat arthritis model assessed as reduction of paw volume in non-injected paw at 20 mg/kg, sc qd for 28 days; format: functional; conditions: 672 h, route subcutaneous; procedure, shortened: as §1
Mus musculus [10] = experiment: Antiinflammatory activity in methylated bovine serum albumin sensitized delayed-type hypersensitivity granuloma mouse model assessed as reduction of granuloma dry weight at 60 mg/kg, sc qd for 9 days; format: functional; conditions: 216 h, route subcutaneous; procedure, shortened: as §2
Rattus norvegicus [11] = experiment: Antiarthritic activity in complete Freund's adjuvant-induced rat arthritis model assessed as reduction of paw volume in injected paw at 30 mg/kg, sc qd for 28 days; format: functional; conditions: 672 h, route subcutaneous; procedure, shortened: as §1
Rattus norvegicus [12] = experiment: Antiarthritic activity in complete Freund's adjuvant-induced rat arthritis model assessed as reduction of paw volume in non-injected paw at 30 mg/kg, sc qd for 28 days; format: functional; conditions: 672 h, route subcutaneous; procedure, shortened: as §1
Rattus norvegicus [13] = experiment: Antiarthritic activity in complete Freund's adjuvant-induced rat arthritis model assessed as reduction of paw volume in injected paw at 20 mg/kg, sc qd for 28 days; format: functional; conditions: 672 h, route subcutaneous; procedure, shortened: as §1
Mus musculus [14] = experiment: Antiinflammatory activity in methylated bovine serum albumin sensitized delayed-type hypersensitivity granuloma mouse model assessed as reduction of granuloma wet weight at 60 mg/kg, sc qd for 9 days; format: functional; conditions: 216 h, route subcutaneous; procedure, shortened: as §2
Mus musculus [15] = experiment: Antiinflammatory activity in methylated bovine serum albumin sensitized delayed-type hypersensitivity granuloma mouse model assessed as reduction of granuloma dry weight at 25 mg/kg, sc qd for 9 days; format: functional; conditions: 216 h, route subcutaneous; procedure, shortened: as §2
Mus musculus [16] = experiment: Antiinflammatory activity in methylated bovine serum albumin sensitized delayed-type hypersensitivity granuloma mouse model assessed as reduction of granuloma wet weight at 25 mg/kg, sc qd for 9 days; format: functional; conditions: 216 h, route subcutaneous; procedure, shortened: as §2
Rattus norvegicus [17] = experiment: Antiarthritic activity in complete Freund's adjuvant-induced rat arthritis model assessed as reduction of paw volume in injected paw at 10 mg/kg, sc qd for 28 days; format: functional; conditions: 672 h, route subcutaneous; procedure, shortened: as §1
Rattus norvegicus [18] = experiment: Antiarthritic activity in complete Freund's adjuvant-induced rat arthritis model assessed as reduction of paw volume in non-injected paw at 10 mg/kg, sc qd for 28 days; format: functional; conditions: 672 h, route subcutaneous; procedure, shortened: as §1
Mus musculus [19] = experiment: Toxicity in albino mouse assessed as mortality at 500 to 1000 mg/kg, […] after 24 hrs; format: organism-based; set-up: dose 500-1000 mg/kg; conditions: in vivo
Procedure, shortened: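 Albino mice (20-25 g) were split into 6 groups of 8. Compounds were given at 500, 750 and 1000 mg/kg; controls received buffer only. Toxic symptoms, mortality and postmortem findings were recorded 24 h after administration. LD50 was calculated by the Dm − Σ(z×d)/n formula.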

Mus musculus [20] = experiment: Toxicity in albino mouse assessed as toxic symptoms at 500 to 1000 mg/kg, ip after 24 hrs; conditions: in vivo
HepG2 = experiment: Cytotoxicity against human HepG2 cells after 48 hrs by SRB assay; format: functional, cell-based; conditions: HepG2, 48 h
Procedure, shortened: (§3)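 Cells were seeded at 10^4 per well and allowed to attach for 24 h. They were then exposed to four compound concentrations (5, 12.5, 25, 50), each in triplicate wells, for 48 h at 37 °C in 5% CO2. Cells were fixed and stained with sulforhodamine B, washed with acetic acid, and bound dye was recovered in Tris-EDTA pH 7.4 and read on a plate reader. IC50 was taken from survival curves using the triplicate means.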

HCT-116 = experiment: Cytotoxicity against human HCT116 cells after 48 hrs by SRB assay; format: functional, cell-based; conditions: HCT-116, 48 h; procedure, shortened: as §3

| Structure (SMILES) | inhibition in vivo at 100 mg/kg (Rattus norvegicus [1]) [%] | inhibition in vivo at 100 mg/kg (Rattus norvegicus [2]) [%] | inhibition in vivo at 100 mg/kg (Mus musculus [3]) [%] | inhibition in vivo at 50 mg/kg (Rattus norvegicus [4]) [%] | inhibition in vivo at 50 mg/kg (Rattus norvegicus [5]) [%] | inhibition in vivo at 100 mg/kg (Mus musculus [6]) [%] | inhibition in vivo at 50 mg/kg (Mus musculus [7]) [%] | inhibition in vivo at 50 mg/kg (Mus musculus [8]) [%] | inhibition in vivo at 20 mg/kg (Rattus norvegicus [9]) [%] | inhibition in vivo at 60 mg/kg (Mus musculus [10]) [%] | inhibition in vivo at 30 mg/kg (Rattus norvegicus [11]) [%] | inhibition in vivo at 30 mg/kg (Rattus norvegicus [12]) [%] | inhibition in vivo at 20 mg/kg (Rattus norvegicus [13]) [%] | inhibition in vivo at 60 mg/kg (Mus musculus [14]) [%] | inhibition in vivo at 25 mg/kg (Mus musculus [15]) [%] | inhibition in vivo at 25 mg/kg (Mus musculus [16]) [%] | inhibition in vivo at 10 mg/kg (Rattus norvegicus [17]) [%] | inhibition in vivo at 10 mg/kg (Rattus norvegicus [18]) [%] | also measured |
| --- | --- | --- | --- | --- | --- | --- | --- | --- | --- | --- | --- | --- | --- | --- | --- | --- | --- | --- | --- |
| O=P(O)(O)C1(P(=O)(O)O)C(=S)c2ccccc2N=C1C1CCCCC1 | 14 | 16 | 24 | 8 | < 5 | 36 | 28 | 19 | – | – | – | – | – | – | – | – | – | – | – |
| CCOP(=O)(OCC)C1(P(=O)(OCC)OCC)C(=S)c2ccccc2N=C1C | – | – | 40 | 66 | 20 | 44 | – | – | 61 | 37 | 18 | 72 | 23 | 30 | 24 | 20 | < 5 | 38 | – |
| CCOP(=O)(OCC)C1(P(=O)(OCC)OCC)N=C(c2ccc(N(CC)CC)cc2)c2ccccc2C1=S | – | – | 34 | 65 | 24 | 44 | – | – | 56 | 40 | 16 | 52 | 20 | 31 | 32 | 22 | < 5 | 44 | Activity (Mus musculus [19]): Non-toxic; Activity (Mus musculus [20]): Non-toxic |
| CCN(CC)c1ccc(C2=NC(P(=O)(O)O)(P(=O)(O)O)C(=S)c3ccccc32)cc1 | 24 | 18 | 23 | 10 | < 5 | 30 | 26 | 16 | – | – | – | – | – | – | – | – | – | – | – |
| CCOP(=O)(OCC)C1(P(=O)(OCC)OCC)Nc2ccccc2C1=S | – | – | 44 | 64 | 15 | 46 | – | – | 60 | 42 | 11 | 58 | 7 | 31 | 30 | 24 | 5 | 48 | – |
| CN1c2ccccc2C(=S)C1(P(=O)(O)O)P(=O)(O)O | 27 | 13 | 25 | 18 | < 5 | 32 | 16 | 15 | – | – | – | – | – | – | – | – | – | – | – |
| CCOP1(=O)Nc2ccccc2C(S)=C1P(=O)(OCC)OCC (configuration not stated) | – | – | 51 | 75 | 25 | 50 | – | – | 56 | 42 | 14 | 68 | 10 | 44 | 38 | 33 | < 5 | 66 | – |
| O=P(O)(O)C(Cl)(Cl)P(=O)(O)O [CLODRONIC ACID] | – | – | 44 | 68 | 35 | 48 | – | – | 70 | 44 | 34 | 62 | 28 | 40 | 33 | 30 | 23 | 56 | – |
| COc1cccc2c1C(=O)c1c(O)c3c(c(O)c1C2=O)C[C@@](O)(C(=O)CO)C[C@@H]3O[C@H]1C[C@H](N)[C@H](O)[C@H](C)O1 [DOXORUBICIN] | – | – | – | – | – | – | – | – | – | – | – | – | – | – | – | – | – | – | IC50 (HepG2): 5.7 µM; IC50 (HCT-116): 6.86 µM |
| CCOP(=O)(OCC)C1=C(S)c2ccccc2N(C)P1(=O)OCC (configuration not stated) | – | – | 50 | 76 | 37 | 55 | – | – | 60 | 53 | 35 | 73 | 27 | 48 | 50 | 33 | 18 | 66 | Activity (Mus musculus [19]): Non-toxic; Activity (Mus musculus [20]): Non-toxic |
| CC1=Nc2ccc(Br)cc2C(=S)C1(P(=O)(O)O)P(=O)(O)O | 18 | 21 | 13 | 12 | < 5 | 25 | 18 | < 10 | – | – | – | – | – | – | – | – | – | – | – |
